Source: PubChem (several laboratories)
Only some compounds are listed: those with a hit (about 3.6% of all), similar ones and a draw of the others.
DNA FID counter: fluorescent intercalator displacement, NS3 helicase counter-screen. DNA fluorescent intercalator displacement, fluorescence. inhibition, % at 7.9 µM. 290,000 compounds, 0.17% hits; in the data active = inhibition above about 37%;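 note: 0% = vehicle and 100% = reference compound; higher means more ethidium bromide displaced from hairpin DNA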
EBNA-1 inh: blocks EBNA-1 binding to DNA; EBNA-1 DNA binding, fluorescence polarization; 300,000 compounds, 0.34% hits; inhibition, % at 14.8 µM; AID 1950; in the data active = inhibition above about 28%
NR3A LBD binder: NR3A (human) ligand-binding domain modulation; NR3A LBD differential scanning fluorimetry, Tm shift; 0% = protein alone, 100% = glycine-bound protein; Tm shift relative to glycine control, % at 25 µM; 340,000 compounds, 2.5% hits;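 active = melting temperature shift of at least 10% of the positive control shift, at one fixed dose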
FGF22 binding: shifts melting point of recombinant human FGF22. 340,000 compounds, 1.5% hits. recombinant FGF22 thermal shift, SYPRO orange fluorescence; percent of sucrose octasulfate shift, DMSO zero. activity (Tm shift, normalised), % at 9.99 µM. AID 651658;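 active = mean Tm shift, scaled 0 neutral to 100 positive control, at about 1.3% or above, every replicate too, limit read from the data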
Target sequence (Q9HCT0 whole entry, looked up): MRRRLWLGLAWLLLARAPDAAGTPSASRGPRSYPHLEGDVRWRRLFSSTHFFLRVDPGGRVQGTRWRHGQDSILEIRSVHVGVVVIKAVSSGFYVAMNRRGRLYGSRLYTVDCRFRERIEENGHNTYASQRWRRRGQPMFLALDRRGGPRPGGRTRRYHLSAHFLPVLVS
HCV NS3 hel inh: HCV NS3 helicase inhibition; inhibition, % at 10.9 µM; 290,000 compounds, 0.56% hits; NS3 helicase DNA unwinding, Cy5 molecular beacon fluorescence;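 active = inhibition above the mean of all tested compounds plus 3 SD, set per campaign, cut at about 35% in these data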;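 note: 0% = DMSO wells and 100% = thioflavine S control wells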
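System: Hepatitis C virus NS3 helicase domain fragment enzyme | Reagent: Annealed dual-labelled DNA beacon duplex, ATP-started | Compound dosing: 10.9 µM single point, 0.8% DMSO | Incubation: 1 h reaction at 25 °C, ATP-initiated | Technique: Cy5 fluorescence | Evaluation: Percent inhibition from t60/t0 fluorescence ratio | Benchmarks: Low DMSO, high thioflavine S at 110 µM | Replication: Singlicate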
ZTA DNA inh: blocks Epstein-Barr virus ZTA, an EBNA-1 counter-screen. P03206. ZTA-DNA binding, fluorescence polarization. inhibition, % at 11 µM. 320,000 compounds, 0.15% hits. AID 2234; in the data active = inhibition above about 33%
Target sequence (P03206 whole entry, looked up): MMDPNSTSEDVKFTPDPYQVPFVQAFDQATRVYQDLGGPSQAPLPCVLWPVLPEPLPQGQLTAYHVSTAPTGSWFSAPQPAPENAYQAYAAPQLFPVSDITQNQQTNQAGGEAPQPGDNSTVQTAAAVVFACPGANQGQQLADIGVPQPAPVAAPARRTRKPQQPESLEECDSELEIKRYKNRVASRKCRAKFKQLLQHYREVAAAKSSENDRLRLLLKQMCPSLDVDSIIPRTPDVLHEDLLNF
Starred values were filed as active, the others as inactive; . = no result given.

SMILES | DNA FID counter | EBNA-1 inh | NR3A LBD binder | FGF22 binding | HCV NS3 hel inh | ZTA DNA inh
CCOc1ccc(N=C2SC(C(=O)Nc3ccccc3C#N)C(N)=C2C(=O)Nc2ccc(Cl)cc2)cc1 (stereo unspecified) | 2 | -6 | 27* | 0 | 5 | -8
O=C(CSc1ccccc1)Nc1ccc(-c2nc3ccccc3[nH]2)cc1 | 7 | 27 | 33* | . | -18 | -9
COCCNC(=S)N1CCN(C(c2ccccc2)c2ccccc2)CC1 | -35 | . | 2 | 0 | 12 | .
O=C(O)C[C@H]1C[C@@H]2c3cc(NS(=O)(=O)c4ccccc4)ccc3O[C@@H]2[C@H](CO)O1 | . | . | . | 0 | . | .
Nc1cc2c(cc1Cl)-c1ccc(Cl)cc1C2 | . | . | 30* | 43 | . | .
CC(C)C#Cc1cnc2c(c1)C(=O)N([C@@H](C)CO)C[C@@H](C)[C@@H](CN(C)C(=O)c1ccccc1F)O2 | . | . | . | 0 | . | .
Oc1ccc(/C=N/n2c3ccccc3c3ccccc32)cc1 | 1 | 6 | 16* | . | -2 | 6
COc1ccc(NC(=O)/C=C/c2cccc(C(F)(F)F)c2)cn1 | -15 | -3 | 11* | 0 | -1 | -11
O=C(N/N=C/c1c[nH]c2ccccc12)c1cc(-c2ccc3ccccc3c2)n[nH]1 | -3 | -5 | 41* | 1 | 1 | 1
Cc1nn(CC(=O)NCCCN2CCC(N3CCCCC3)CC2)c(=O)c2cc(-c3ccccc3)nn12 | 38* | 0 | -3 | 0 | -37 | 3
Cn1nccc1C(=O)NC1CCCc2c1cnn2-c1ccc(C(C)(C)C)cc1 (stereo unspecified) | -45 | 1 | 16* | 0 | 0 | -10
COc1ccc(C(=O)NC(NC(=S)Nc2ccc(S(N)(=O)=O)cc2)C(Cl)(Cl)Cl)cc1 (stereo unspecified) | -5 | 3 | 13* | . | -1 | -9
Cc1ccc(SCc2c(C(=O)N/N=C/c3ccccc3)nnn2-c2nonc2N)cc1 | -7 | 0 | 33* | 0 | -7 | 7
Cc1ccc(OC(=O)NC2CCS(=O)(=O)C2)cc1C (stereo unspecified) | 0 | 16 | 11* | 0 | 0 | -3
C[C@@H]1CN([C@@H](C)CO)C(=O)c2cccc(NC(=O)Nc3ccc(C(F)(F)F)cc3)c2O[C@@H]1CN(C)C | . | . | . | 0 | . | .
COc1ccc(/C(N)=N/OC(=O)c2ccc(Br)o2)cc1 | -3 | -17 | 14* | 0 | -3 | 14
COc1ccccc1C(=O)O/N=C(\N)c1ccc(Cl)cc1 | 4 | 7 | -15 | . | 13 | -1
O=[N+]([O-])c1ccccc1NCc1c(O)ccc2ccccc12 | 10 | -4 | 13* | 0 | -4 | -4
COc1ccc(NC(=O)Nc2ccc3c(c2)CC(=O)N([C@H](C)CO)C[C@@H](C)[C@H](CN(C)S(=O)(=O)c2ccccc2)O3)cc1 | . | . | . | -1 | . | .
OC[C@H]1[C@H](c2ccc(-c3ccccc3)cc2)[C@H]2CN(Cc3ccccn3)CCCCN21 | . | . | . | 0 | . | .
COc1ccc(S(=O)(=O)N(C)C[C@@H]2Oc3ccc(N(C)C)cc3C(=O)N([C@@H](C)CO)C[C@H]2C)cc1 | . | . | . | 0 | . | .
CCc1ccccc1NC(=S)N(CCCN1CCOCC1)Cc1ccccn1 | 0 | 10 | 2 | . | 14 | 82*
Cc1occc1C(=O)Nc1ccc2ccccc2c1 | 6 | 0 | 24* | . | 4 | 1
CC1=C(C(=O)Nc2ccccc2)C(c2ccccc2[N+](=O)[O-])NC(=O)N1 (stereo unspecified) | -6 | 3 | 0 | 43* | 1 | -10
Cc1cccc(OCC(=O)N/N=C2/SCC(=O)N2Cc2ccco2)c1 | -11 | 8 | 1 | 43* | 5 | -13
SMILES | DNA FID counter | EBNA-1 inh | NR3A LBD binder | FGF22 binding | HCV NS3 hel inh | ZTA DNA inh
C[C@@H]1CN([C@H](C)CO)C(=O)c2cccc(N(C)C)c2O[C@H]1CN(C)Cc1ccccc1 | . | . | . | 0 | . | .
Cc1cc(N2C(=O)C(O)=C(C(=O)c3ccco3)C2c2cccc(O)c2)no1 (stereo unspecified) | 7 | -3 | 0 | 0 | 12 | 2
COCC(=O)Nc1ccc2c(c1)C(=O)N(C)C[C@H](OC)[C@H](C)CN(Cc1cccc(F)c1)[C@@H](C)CO2 | . | . | . | 0 | . | .
CC(C)N(C(=S)NC1CC2CCC1C2)c1ccccc1 (stereo unspecified) | 3 | -4 | 1 | 44* | -12 | 2
COc1ccc(-c2ccnc(SCC(=O)c3ccc(OC)c(OC)c3)n2)cc1 | -13 | -10 | 14* | . | -6 | 13
C[C@H](CO)N1C[C@H](C)[C@H](CN(C)Cc2ccc(F)cc2)Oc2cc(C#CC3CC3)ccc2S1(=O)=O | . | . | . | 0 | . | .
N#CCCN(Cc1cccnc1)S(=O)(=O)c1ccc(S(=O)(=O)NC2CCCCC2)cc1 | 2 | 1 | 14* | . | -4 | 0
CCN(CCn1cccn1)C(=O)CCc1nnc(CCc2ccccc2OC)o1 | -18 | -11 | 1 | 44* | 0 | -11
Cc1cc(N/N=C\c2ccccc2)nc(-c2ccccc2O)n1 | -1 | 7 | 31* | . | -1 | 7
CO[C@@H]1CN(C)C(=O)c2cc(NC(=O)NC(C)C)ccc2OC[C@@H](C)N(Cc2ccc(-c3ccccn3)cc2)C[C@H]1C | . | . | . | 0 | . | .
CNC[C@H](Cc1ccccc1)NC[C@@H](Cc1cccc2ccccc12)NCCc1ccc(C)cc1 | 37* | -1 | -5 | 0 | -88 | -2
C[C@@H]1CN([C@@H](C)CO)C(=O)Cc2cc(NS(C)(=O)=O)ccc2O[C@@H]1CN(C)C(=O)Nc1cccc2ccccc12 | . | . | . | 0 | . | .
Cc1cc(-n2c(SCC(=O)Nc3ccc(Br)cc3)nc3n[nH]c(C)c3c2=N)ccc1Cl | -11 | 1 | 20* | 0 | -2 | 4
CC1(C)CC(NC(=S)NC2CC2)CC(C)(C)N1 | 1 | 1 | 0 | 43* | 1 | -14
Nc1cc2c(cc1[N+](=O)[O-])-c1ccccc1C2=NO | . | . | 23* | 0 | . | .
CO[C@H]1CN(C)C(=O)c2cc(NC(=O)Nc3c(C)noc3C)ccc2OC[C@H](C)N(CC2CC2)C[C@@H]1C | . | . | . | 0 | . | .
COc1ccc(S(=O)(=O)Nc2ccc3c(c2)C(=O)N([C@H](C)CO)C[C@H](C)[C@H](CN(C)S(=O)(=O)c2ccc(Cl)cc2)OCCCC[C@@H](C)O3)cc1 | . | . | . | 0 | . | .
CCOc1ccc(NC(=O)c2sc(NC(C)=O)c(C(=O)OC)c2C)cc1 | 8 | -3 | 1 | 43* | -8 | 5
CC(=O)c1cccc(CN2CCCC(C(=O)Nc3cccc(-n4cccn4)c3)C2)c1 (stereo unspecified) | 6 | 9 | 10* | 0 | -10 | 3
CNC[C@@H]1Oc2ccc(NS(=O)(=O)c3cccs3)cc2C(=O)N([C@@H](C)CO)C[C@@H]1C | . | . | . | 0 | . | .
Cc1ccc2cc(C(c3nnnn3C(C)(C)C)N3CCCCCC3)c(=O)[nH]c2c1 (stereo unspecified) | -2 | -30 | 11* | . | 0 | 2
O=C(N[C@@H]1CC[C@@H](CC(=O)N2CCc3ccccc3C2)O[C@@H]1CO)C1CC1 | . | . | . | 0 | . | .
